In ChEMBL document CHEMBL1153027, “Synthesis of quinolinyl and isoquinolinyl phenyl ketones as novel agonists for the cannabinoid CB2 receptor” (Bioorg Med Chem, 2009):

Key:
Cannabinoid receptor 2 [1] = biological target: T1, Cannabinoid receptor 2 (Homo sapiens, UniProt P34972); assay: Agonist activity at human CB2 receptor expressed in CHO cells by [35]GTPgammaS binding assay; type: functional, cell-based
Method in brief: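 hCB2 stably expressed in CHO cells; [35S]GTPγS binding stimulated by agonist, procedure of Savinainen et al. Full concentration–response curves were run only for compounds giving over 50% relative activity at 10 µM. EC50 and Emax were obtained by nonlinear regression fitted to a sigmoidal concentration–response equation.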

[2] = biological target: Cannabinoid receptor 1 (Rattus norvegicus) (UniProt P20272); assay: Agonist activity at rat cerebellar membrane CB1 receptor at 10 uM by [35]GTPgammaS binding assay relative to basal level; type: functional
Method in brief: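 Rat cerebellar membranes (CB1) used to screen for CB1 agonism and antagonism, per a previously described method. [35S]GTPγS binding with compounds at 10 µM. Results given as % basal; mean ± SEM of at least three duplicate experiments.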

Cannabinoid receptor 2 [3] = biological target: T1, Cannabinoid receptor 2; assay: Agonist activity at human CB2 receptor expressed in CHO cells at 10 uM by [35]GTPgammaS binding assay relative to HU210; type: functional, cell-based
Method in brief: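 Human CB2 stably expressed in CHO cells; agonist-stimulated binding of the nonhydrolyzable GTP analogue [35S]GTPγS, run as described by Savinainen et al. Single test concentration 10 µM. Response expressed as percentage of the full CB1/CB2 agonist HU-210. Mean ± SEM of at least three experiments performed in duplicate.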

T1 sequence (P34972 whole entry): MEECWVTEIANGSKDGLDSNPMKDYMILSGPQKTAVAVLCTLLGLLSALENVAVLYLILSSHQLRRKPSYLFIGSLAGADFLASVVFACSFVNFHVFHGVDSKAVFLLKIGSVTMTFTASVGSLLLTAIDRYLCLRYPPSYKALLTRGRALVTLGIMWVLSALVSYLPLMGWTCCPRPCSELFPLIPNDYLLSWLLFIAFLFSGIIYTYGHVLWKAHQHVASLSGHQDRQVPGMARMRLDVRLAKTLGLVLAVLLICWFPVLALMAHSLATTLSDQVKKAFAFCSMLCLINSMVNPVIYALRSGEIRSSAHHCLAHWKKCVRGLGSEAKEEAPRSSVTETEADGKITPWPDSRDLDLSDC
Sequence of Cannabinoid receptor 1 (Rattus norvegicus) (P20272 whole entry): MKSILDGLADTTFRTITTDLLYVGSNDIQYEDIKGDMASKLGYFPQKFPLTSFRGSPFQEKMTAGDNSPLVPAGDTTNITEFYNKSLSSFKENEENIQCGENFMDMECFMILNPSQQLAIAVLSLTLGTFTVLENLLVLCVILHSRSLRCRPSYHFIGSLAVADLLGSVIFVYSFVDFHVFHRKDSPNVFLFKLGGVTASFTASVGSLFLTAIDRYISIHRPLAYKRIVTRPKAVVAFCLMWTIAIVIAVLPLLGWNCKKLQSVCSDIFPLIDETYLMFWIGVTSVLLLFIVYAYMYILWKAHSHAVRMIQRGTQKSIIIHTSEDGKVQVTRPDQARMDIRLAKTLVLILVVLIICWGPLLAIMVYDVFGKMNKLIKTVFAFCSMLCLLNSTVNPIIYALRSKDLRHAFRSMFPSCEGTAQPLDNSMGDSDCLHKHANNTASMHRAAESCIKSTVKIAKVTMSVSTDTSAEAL

SMILES	EC50 (Cannabinoid receptor 2 [1]) [nM]	Activity [2] [%]	Emax (Cannabinoid receptor 2 [3]) [%]
COc1ccccc1C(=O)c1ccc2ccccc2n1	2510	106	53
O=C(c1cccc(C(F)(F)F)c1)c1nccc2ccccc12	–	106	–
CN(C)c1ccccc1C(=O)c1nccc2ccccc12	631	116	95
CN(C)c1ccc(C(=O)c2nccc3ccccc23)cc1	2510	99	68
O=C(c1cc(C(F)(F)F)cc(C(F)(F)F)c1)c1ccc2ccccc2n1	–	108	–
O=C(c1ccc(Cl)cc1)c1nccc2ccccc12	–	101	–
O=C(c1cc(C(F)(F)F)cc(C(F)(F)F)c1)c1nccc2ccccc12	–	101	–
O=C(c1ccc(Cl)c(Cl)c1)c1ccc2ccccc2n1	–	100	–
O=C(c1ccc(C(F)(F)F)cc1)c1nccc2ccccc12	3160	95	57
COc1ccc(C(=O)c2nccc3ccccc23)cc1	–	85	–
O=C(c1cccc(C(F)(F)F)c1)c1ccc2ccccc2n1	5010	102	42
O=C(c1ccc(Cl)c(Cl)c1)c1nccc2ccccc12	–	111	–
O=C(c1cccc(F)c1)c1nccc2ccccc12	–	99	–
CN(C)c1ccccc1C(=O)c1ccc2ccccc2n1	794	101	91
O=C(c1ccc(F)cc1)c1nccc2ccccc12	–	104	–
O=C(c1ccc2ccccc2n1)c1ccccc1C(F)(F)F	2000	102	87
COc1cccc(C(=O)c2nccc3ccccc23)c1	–	112	–
O=C(c1ccccc1C(F)(F)F)c1nccc2ccccc12	501	112	72
O=C(c1ccccc1)c1nccc2ccccc12	–	102	–

Second part, the compound after the results:

EC50 (Cannabinoid receptor 2 [1]) [nM]	Activity [2] [%]	Emax (Cannabinoid receptor 2 [3]) [%]	SMILES
–	102	–	CC(C)Oc1ccc(C(=O)c2ccc3ccccc3n2)cc1
–	99	–	O=C(c1ccc(F)cc1)c1ccc2ccccc2n1
3980	101	63	O=C(c1ccc(Cl)cc1)c1ccc2ccccc2n1
–	100	–	CCOc1ccc(C(=O)c2ccc3ccccc3n2)cc1
–	105	–	O=C(c1ccc(C(F)(F)F)cc1)c1ccc2ccccc2n1
–	108	–	CCCOc1ccc(C(=O)c2ccc3ccccc3n2)cc1
7940	103	52	O=C(c1ccccc1)c1ccc2ccccc2n1
2000	102	54	COc1cccc(C(=O)c2ccc3ccccc3n2)c1
–	108	–	COc1ccc(C(=O)c2ccc3ccccc3n2)cc1
6310	101	62	CN(C)c1ccc(C(=O)c2ccc3ccccc3n2)cc1
–	106	–	O=C(c1cccc(F)c1)c1ccc2ccccc2n1
